This is an account of results in ChEMBL document CHEMBL1909595, “Characterization of a novel and selective CB1 antagonist as a radioligand for receptor occupancy studies” (Bioorg Med Chem Lett, 2011).

The subject of data set [1] is Plasma. In words: Free plasma concentration in Sprague-Dawley rat at 0.03 mg/kg, po measured 6 hrs post dose. In kind it is ADME, organism-based. Further details: dose 0.03 mg/kg, route oral; call rule not given here. The settings on record: in vivo.
For data set [2], the system named is Rattus norvegicus. In words: Ex vivo receptor occupancy of CB1 receptor in Sprague-Dawley rat at 0.03 mg/kg, po measured 6 hrs post dose. In kind it is functional. The essentials:
(§1)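 Male Sprague-Dawley rats were dosed p.o. (0.03–30 mg/kg, vehicle 10% DMAC/cremophor/ethanol, 2 ml/kg) 1 h before the dark cycle. Brains were taken 6 h post-dose, three per group, frozen and cut into 20 µm cryosections. Sections pre-incubated 30 s, then 6 min with 40 nM [3H]BMS-725519 in chilled HEPES buffer. Nonspecific binding by 5 µM unlabelled BMS-725519. Three 30 s washes. Cerebellar density measured by phosphor imaging (DLU/mm², background-subtracted); occupancy expressed relative to vehicle specific binding.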

Data set [3] deals with Rattus norvegicus. Put plainly: Ex vivo receptor occupancy of CB1 receptor in Sprague-Dawley rat at 0.1 mg/kg, po measured 6 hrs post dose. In kind it is functional. The method in brief: as §1
Data set [4] deals with Plasma. Put plainly: Free plasma concentration in Sprague-Dawley rat at 0.3 mg/kg, po measured 6 hrs post dose. Further details: dose 0.3 mg/kg, route oral. The data set is classed as ADME, organism-based. The following applies: in vivo.
For data set [5], the target named is T1, Cannabinoid receptor 1 (Rattus norvegicus, UniProt P20272). In words: Displacement of [3H]-SR-141716 from rat CB1 receptor. (Loss of bound radioactivity is the signal in a displacement assay; it reports binding, not function.)
T1 sequence (P20272 whole entry): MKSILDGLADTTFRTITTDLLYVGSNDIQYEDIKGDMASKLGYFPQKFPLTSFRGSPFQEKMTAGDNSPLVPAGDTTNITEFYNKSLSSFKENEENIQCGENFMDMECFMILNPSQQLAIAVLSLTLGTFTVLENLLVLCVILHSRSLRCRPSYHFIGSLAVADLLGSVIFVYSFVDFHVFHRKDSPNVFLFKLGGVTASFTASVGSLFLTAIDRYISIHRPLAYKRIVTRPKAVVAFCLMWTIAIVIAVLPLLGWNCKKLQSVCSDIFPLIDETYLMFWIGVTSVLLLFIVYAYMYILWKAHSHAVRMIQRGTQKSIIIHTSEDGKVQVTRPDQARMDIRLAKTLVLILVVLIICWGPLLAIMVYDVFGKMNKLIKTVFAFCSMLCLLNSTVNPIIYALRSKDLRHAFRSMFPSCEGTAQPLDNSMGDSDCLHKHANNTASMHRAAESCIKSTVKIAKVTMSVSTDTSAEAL
The test system of data set [6] is Rattus norvegicus. In words: Ex vivo receptor occupancy of CB1 receptor in Sprague-Dawley rat at 10 mg/kg, po measured 6 hrs post dose. In kind it is functional. The essentials:
as §1

Data set [7] deals with Plasma. In words: Free plasma concentration in Sprague-Dawley rat at 0.1 mg/kg, po measured 6 hrs post dose. The settings on record: in vivo. In kind it is ADME, organism-based. Details: dose 0.1 mg/kg, route oral.
The subject of data set [8] is Rattus norvegicus. In words: Ex vivo receptor occupancy of CB1 receptor in Sprague-Dawley rat at 30 mg/kg, po measured 6 hrs post dose. The data set is classed as functional. The method in brief: as §1
For data set [9], the system named is Rattus norvegicus. In words: Antiobesity activity in Sprague-Dawley rat assessed as reduction in food intake at 10 mg/kg, po measured after 20 hrs. In kind it is functional. Further details: scale not given: the % may be the effect or the level left. The essentials: (§2)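 Male Sprague-Dawley rats, six per group, trained to bar-press for food pellets in operant chambers. Dosed p.o. in 10% DMAC/10% EtOH/10% Cremophor/70% water at 2 ml/kg. Two 20 h sessions starting at dark-cycle onset, 4 h apart. The first session was the baseline used to balance groups. Pellets counted at 1, 2, 4, 8, 12 and 20 h after lock-out. One-way ANOVA with Fisher PLSD.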

Data set [10] deals with Rattus norvegicus. Put plainly: Antiobesity activity in Sprague-Dawley rat assessed as reduction in food intake at 3 mg/kg, po measured after 20 hrs. In kind it is functional. Further details: scale not given: the % may be the effect or the level left. The essentials:
as §2

The test system of data set [11] is Rattus norvegicus. In words: Antiobesity activity in Sprague-Dawley rat assessed as reduction in food intake at 0.03 mg/kg, po measured after 20 hrs. In kind it is functional. Further details: scale not given: the % may be the effect or the level left. The method in brief:
as §2

Data set [12] concerns Rattus norvegicus. In words: Ex vivo receptor occupancy of CB1 receptor in Sprague-Dawley rat at 0.3 mg/kg, po measured 6 hrs post dose. In kind it is functional. The method in brief: as §1
Data set [13] concerns Rattus norvegicus. In words: Ex vivo receptor occupancy of CB1 receptor in Sprague-Dawley rat at 3 mg/kg, po measured 6 hrs post dose. In kind it is functional. The method in brief: as §1
Data set [14] has as its system Plasma. Put plainly: Free plasma concentration in Sprague-Dawley rat at 1 mg/kg, po measured 6 hrs post dose. In kind it is ADME, organism-based. Further details: dose 1 mg/kg, route oral. The following applies: in vivo.
Data set [15] deals with Cannabinoid receptor 2 (Homo sapiens, UniProt P34972). In words: Displacement of [3H]-CP55940 from human CB2 receptor.
Cannabinoid receptor 2, sequence (P34972 whole entry): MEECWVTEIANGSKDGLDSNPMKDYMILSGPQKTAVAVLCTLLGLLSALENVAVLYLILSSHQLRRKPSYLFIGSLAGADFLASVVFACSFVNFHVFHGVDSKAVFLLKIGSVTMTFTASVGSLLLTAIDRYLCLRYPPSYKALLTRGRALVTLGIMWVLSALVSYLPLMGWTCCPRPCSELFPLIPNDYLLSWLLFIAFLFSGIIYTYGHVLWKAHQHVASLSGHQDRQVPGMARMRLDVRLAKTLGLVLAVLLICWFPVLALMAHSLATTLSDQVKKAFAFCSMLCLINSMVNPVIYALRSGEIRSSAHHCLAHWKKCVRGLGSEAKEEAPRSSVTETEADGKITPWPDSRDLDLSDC
The target of data set [16] is T1, Cannabinoid receptor 1. Put plainly: Displacement of [3H]BMS-725519 from rat brain CB1 receptor after 45 mins by autoradiography.
The test system of data set [17] is Rattus norvegicus. Put plainly: Antiobesity activity in Sprague-Dawley rat assessed as reduction in food intake at 30 mg/kg, po measured after 20 hrs. The data set is classed as functional. Further details: scale not given: the % may be the effect or the level left. The essentials:
as §2

The test system of data set [18] is Rattus norvegicus. In words: Ex vivo receptor occupancy of CB1 receptor in Sprague-Dawley rat at 1 mg/kg, po measured 6 hrs post dose. The data set is classed as functional. The essentials:
as §1

The nature of data set [19]: Protein binding in human. The data set is classed as ADME.
Data set [20] concerns Plasma. In words: Free plasma concentration in Sprague-Dawley rat at 30 mg/kg, po measured 6 hrs post dose. In kind it is ADME, organism-based. Details: dose 30 mg/kg, route oral. The following applies: in vivo.
The subject of data set [21] is Plasma. Put plainly: Free plasma concentration in Sprague-Dawley rat at 10 mg/kg, po measured 6 hrs post dose. In kind it is ADME, organism-based. Details: dose 10 mg/kg, route oral. The settings on record: in vivo.
In data set [22] the test system is Rattus norvegicus. In words: Antiobesity activity in Sprague-Dawley rat assessed as reduction in food intake at 0.1 mg/kg, po measured after 20 hrs. The data set is classed as functional. Details: scale not given: the % may be the effect or the level left. The essentials: as §2
Data set [23] relates to Rattus norvegicus. Put plainly: Antiobesity activity in Sprague-Dawley rat assessed as reduction in food intake at 1 mg/kg, po measured after 20 hrs. In kind it is functional. Further details: scale not given: the % may be the effect or the level left. The essentials: as §2
The test system of data set [24] is Plasma. Put plainly: Free plasma concentration in Sprague-Dawley rat at 3 mg/kg, po measured 6 hrs post dose. In kind it is ADME, organism-based. The settings on record: in vivo. Details: dose 3 mg/kg, route oral.
Data set [25] concerns Rattus norvegicus. Put plainly: Antiobesity activity in Sprague-Dawley rat assessed as reduction in food intake at 0.3 mg/kg, po measured after 20 hrs. Further details: scale not given: the % may be the effect or the level left. The data set is classed as functional. The essentials:
as §2

For data set [26], the target named is T2, Cannabinoid receptor 1 (Homo sapiens, UniProt P21554). Put plainly: Displacement of [3H]-SR-141716 from human CB1 receptor.
T2 sequence (P21554 whole entry): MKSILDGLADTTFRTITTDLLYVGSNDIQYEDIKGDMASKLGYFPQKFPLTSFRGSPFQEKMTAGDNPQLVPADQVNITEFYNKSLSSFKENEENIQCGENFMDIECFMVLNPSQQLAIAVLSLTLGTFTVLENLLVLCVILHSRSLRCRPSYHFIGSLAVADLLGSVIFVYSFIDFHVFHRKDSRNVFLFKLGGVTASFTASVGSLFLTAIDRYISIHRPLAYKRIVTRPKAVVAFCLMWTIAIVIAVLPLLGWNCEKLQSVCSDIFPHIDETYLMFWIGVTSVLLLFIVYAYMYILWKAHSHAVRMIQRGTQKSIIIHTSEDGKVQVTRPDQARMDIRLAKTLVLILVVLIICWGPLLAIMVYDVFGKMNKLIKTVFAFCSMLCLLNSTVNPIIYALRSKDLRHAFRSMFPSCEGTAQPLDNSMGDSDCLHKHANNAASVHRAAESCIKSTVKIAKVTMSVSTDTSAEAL
Data set [27] has as its target T1, Cannabinoid receptor 1. Put plainly: Binding affinity to rat brain CB1 receptor after 90 mins by scintillation counting. The method in brief:
(§3)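 Rat whole-brain or CHO (human CB1) membranes were homogenized in 10 mM HEPES/1 mM EGTA pH 7.4 with protease inhibitors, DTT and sucrose. Centrifuged at 1000 g, then the pellet was taken at 100,000 g and resuspended in 20 mM HEPES, 1 mM EGTA, 1 mM DTT, 1 mM MgCl2. Saturation with increasing [3H]BMS-725519; nonspecific binding by cold BMS-725519. 90 min at room temperature, GF/B filtration, scintillation counting. Kd and Bmax derived.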

Data set [28] concerns Brain. In words: Drug uptake in brain of mouse expressing CB1 receptor at 10 uM. In kind it is ADME, tissue-based. The following applies: in vivo.
Data set [29] has as its target T2, Cannabinoid receptor 1. In words: Binding affinity to human CB1 receptor expressed in CHO cells after 90 mins by scintillation counting. In kind it is cell-based. The essentials:
as §3

Data set [30] relates to Brain. Put plainly: Drug uptake in brain of CB1 receptor knockout mouse at 10 uM. The data set is classed as ADME, tissue-based. The settings on record: in vivo.

The structures appear in SMILES notation. A value given as a limit tells only on which side of the number the result lay.

A word on the Kd: it is the free concentration of one partner at which half of the binding sites on the other are occupied at equilibrium, for simple one-to-one binding. The term IC50 denotes the point on the concentration scale where inhibition reaches its midpoint. Broadly, the fraction unbound is free concentration divided by total concentration. Regarding `O=c1n(Cc2ccc(C(F)(F)F)nc2)nc2c(-c3ccncc3)c(-c3ccc(Cl)cc3)cnn12`, the “Cp(f)” value is 1.5 nM in [1]; 15.3 nM in data set [4]; 5.4 nM in [7]; 49.4 nM in [14]; 1047 nM in data set [20]; 531 nM in data set [21]. Further, the “Cp(f)” value in data set [24] worked out at 112 nM. The Activity turned out to be 12.7% in data set [2]; 14.3% in data set [3]; 64.5% in data set [6]; 74.1% in [8]; 67.4% in data set [9]; 41.5% in [10]. In addition, the Activity came out at 0% in [11]; 20.6% in data set [12]; 55.6% in data set [13]; 72.5% in data set [17]; 29.8% in data set [18]; 0% in data set [22]. Moreover, the figures for the Activity in data set [23] and in data set [25] were 23.7% and 22.3%, respectively. Besides, the Kd in [5] is 12.4 nM; in [15], over 10000 nM; in [26] it was 4.6 nM. In addition, the IC50 in [16] was determined as 37 nM. The same compound had an unbound share (fraction unbound) in data set [19] of 0.05.
On to `[3H]c1cc(-c2cnn3c(=O)n(Cc4ccc(C(F)(F)F)nc4[3H])nc3c2-c2ccncc2)ccc1Cl`, for which the dissociation constant Kd in data set [27] turned out to be 29.1 nM; in data set [29], 3.95 nM. The Drug uptake result is reported as “Active” in data set [28] and “Not Active” in data set [30].
